Test [1] deals with Escherichia coli. Kind of test: Antibacterial activity against Escherichia coli ATCC 25922 assessed as fold increase in MIC incubated for 24 hrs in presence of Ca2+ ions by CLSI based broth microdilution method. It is filed as functional. An outline of the steps:
(§1)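 E. coli MICs by CLSI broth microdilution in cation-adjusted Mueller Hinton broth. […] Inoculum was 10^6 CFU/mL with 2-fold serial peptide dilutions, incubated 24 h at 37 °C. MIC is the lowest concentration inhibiting growth. Three independent assays, each in triplicate.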

For test [2], the system named is Escherichia coli. Nature of the test: Antibacterial activity against Escherichia coli ATCC 25922 assessed as fold increase in MIC incubated for 24 hrs in presence of Mg2+ ions by CLSI based broth microdilution method. It is filed as functional. The essentials: as §1
The next test has as its system HepaRG. Nature of the test: Antiproliferative activity human HepaRG cells assessed as reduction in cell viability at 50 ug/ml incubated for 24 hrs by MTS assay. It is filed as functional. The conditions noted are these: dose 50 µg/ml. The essentials:
(§2)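 Cells seeded at 10,000 per well 24 h before treatment. Media: MRC-5 and HEK293 in DMEM with 10% FBS; HepaRG in William's E with GlutaMAX; HEKa in Dermal Cell Basal medium plus keratinocyte growth kit. Peptide at 10–250 μg/mL in triplicate for 24 h, 37 °C, 5% CO2. MTS added for 2 h, then A490 read. Survival is blank-corrected OD as % of untreated control.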
For orientation: Formazan colour is commonly taken as a measure of viable cells.

Test [3] deals with Cell membrane. Nature of the test: Disruption of cell membrane in Escherichia coli ATCC BAA-2452 assessed as cell membrane perturbation at 4 times of MIC measured after 1 hrs by PI and DAPI double staining based fluorescence microscopic analysis. The essentials: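 Mid-log E. coli ATCC BAA-2452 was washed three times in PBS (10 mM, pH 7.3). Cells at 10^7 CFU/mL were exposed to agent at MIC or 4× MIC for 1 h, then pelleted at 3000g and washed. Staining was PI for 15 min, then DAPI for 15 min, both at 37 °C in the dark. Untreated cells were processed alike. Imaged by fluorescence microscopy with 60× oil objective.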

The subject of test [4] is Staphylococcus aureus. Nature of the test: Bactericidal activity against methicillin resistant Staphylococcus aureus ATCC BAA 1556 assessed as inhibition of bacterial growth at MIC incubated for 4 hrs by Time kill assay. In kind it is functional. An outline of the steps:
(§3)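 Aliquots taken every 30 min for 4 h and plated on agar for viable colony counts. Two independent experiments in triplicate.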

The subject of test [5] is Cell membrane. Nature of the test: Induction of membrane disruption in bacterial inner membrane mimic DOPC/DOPG (7:3) large unilamellar vesicles assessed as induction of dye leakage measured upto 100 mins by calcein dye based analysis. It is filed as subcellular. The settings on record: dose 5-50 µg/ml. An outline of the steps:
(§4)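 LUVs loaded with calcein: DOPC/DOPG 7:3 w/w (bacterial mimic) or DOPC/cholesterol 10:1 w/w (mammalian mimic). Mixed 1:1 by volume with peptide at 5, 10, 20, 30 or 50 μg/mL. Fluorescence (ex 490/em 520 nm) read every 10 min for 100 min. Leakage expressed relative to 10% Triton X-100 lysis (100%), after subtracting liposome background. Triplicate.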

In test [6] the test system is Escherichia coli. Kind of test: Antibacterial activity against Escherichia coli ATCC 25922 assessed as fold increase in MIC incubated for 24 hrs in presence of K+ ions by CLSI based broth microdilution method. In kind it is functional. An outline of the steps: as §1
The test system of test [7] is Staphylococcus aureus. Nature of the test: Antibacterial activity against methicillin resistant Staphylococcus aureus ATCC BAA 1556 assessed as fold increase in MIC incubated for 24 hrs in presence of K+ ions by CLSI based broth microdilution method. It is filed as functional. The essentials: (§5)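 CLSI broth microdilution. Overnight cultures diluted in cation-adjusted Mueller Hinton broth to 10^6 CFU/mL, mixed 1:1 with 2-fold serial peptide dilutions, 24 h at 37 °C. […] MIC is the lowest concentration inhibiting growth. Three independent assays in triplicate.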
For orientation: Dilution methods test growth across graded concentrations, often in twofold steps.

Test [8] concerns Cell membrane. Nature of the test: Disruption of cell membrane in methicillin resistant Staphylococcus aureus ATCC BAA 1556 assessed as increase in PI fluorescence intensity at 4 times of MIC measured after 1 hrs by PI staining based flow cytometric analysis. The essentials: (§6)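 Mid-log cells grown in Mueller Hinton broth, washed in 10 mM Tris pH 7.4, 10^7 CFU/mL, treated at MIC and 4× MIC for 1 h. Pelleted, washed, PI-stained for 15 min at 37 °C in the dark, then counted by flow cytometry for % PI-positive cells. PBS-treated cells as negative control, 10% Triton X-100 as positive control. Run in triplicate; two-tailed unpaired t-test.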
(A flow cytometer gives signals particle by particle.)

A further test concerns HEK293. Nature of the test: Antiproliferative activity human HEK293 cells assessed as reduction in cell viability at 250 ug/ml incubated for 24 hrs by MTS assay. The conditions noted are these: dose 250 µg/ml. It is filed as functional. The essentials:
as §2

Test [9] has as its system Staphylococcus aureus. Nature of the test: Bactericidal activity against methicillin resistant Staphylococcus aureus ATCC BAA 1556 assessed as inhibition of bacterial growth at MIC to 4 times of MIC by Time kill assay. It is filed as functional, organism-based. The conditions noted are these: time 4.0 hrs, TDE = time-dependent effect. An outline of the steps: as §3
Test [10] has as its system MRC5. Kind of test: Antiproliferative activity human MRC5 cells assessed as reduction in cell viability at 250 ug/ml incubated for 24 hrs by MTS assay. In kind it is functional. The settings on record: dose 250 µg/ml. The essentials:
as §2

In test [11] the test system is Staphylococcus aureus. Kind of test: Bactericidal activity against methicillin resistant Staphylococcus aureus ATCC BAA 1556 assessed as inhibition of bacterial growth at 4 times of MIC incubated for 4 hrs by Time kill assay. In kind it is functional. The essentials:
as §3

In test [12] the test system is Cell membrane. Nature of the test: Disruption of cell membrane in methicillin resistant Staphylococcus aureus ATCC BAA 1556 assessed as cell membrane perturbation measured after 1 hrs by DAPI and PI double staining based fluorescence microscopic analysis. In kind it is subcellular. An outline of the steps:
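Mid-log cells washed in PBS (10 mM, pH 7.3), 10^7 CFU/mL, treated at MIC and 4× MIC for 1 h. Pelleted and washed, then stained with PI for 15 min at 37 °C in the dark, then DAPI for 15 min at 37 °C in the dark. Untreated controls. Imaged by fluorescence microscopy, 60× oil objective.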

The test system of test [13] is Staphylococcus aureus. Nature of the test: Antibacterial activity against methicillin resistant Staphylococcus aureus ATCC BAA 1556 assessed as fold increase in MIC incubated for 24 hrs in presence of Mg2+ ions by CLSI based broth microdilution method. It is filed as functional. The essentials: as §5
Test [14] deals with Cell membrane. Nature of the test: Disruption of cell membrane in Escherichia coli ATCC BAA-2452 assessed as increase in PI fluorescence intensity measured after 1 hrs by PI staining based flow cytometric analysis. The essentials:
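Mid-log E. coli ATCC BAA-2452 grown in Mueller Hinton broth, washed thrice and resuspended at 10^7 CFU/mL in 10 mM Tris pH 7.4. […] Controls: PBS (negative) and 10% Triton X-100 (positive). Triplicate; two-tailed unpaired t-test.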

In test [15] the test system is Cell membrane. Nature of the test: Induction of membrane disruption in bacterial inner membrane mimic DOPC/DOPG (7:3) large unilamellar vesicles assessed as induction of dye leakage at 5 ug/ml measured after 100 mins by calcein dye based analysis. The conditions noted are these: dose 5.0 µg/ml. In kind it is subcellular. An outline of the steps:
as §4

Test [16] deals with Staphylococcus aureus. Kind of test: Antibacterial activity against methicillin resistant Staphylococcus aureus ATCC BAA 1556 assessed as fold increase in MIC incubated for 24 hrs in presence of NH4+ ions by CLSI based broth microdilution method. In kind it is functional. An outline of the steps: as §5
In test [17] the test system is Cell membrane. Kind of test: Disruption of cell membrane in methicillin resistant Staphylococcus aureus ATCC BAA 1556 assessed as increase in PI fluorescence intensity measured after 1 hrs by PI staining based flow cytometric analysis. In kind it is subcellular. An outline of the steps:
as §6

In test [18] the test system is MRC5. Nature of the test: Antiproliferative activity human MRC5 cells assessed as reduction in cell viability at 50 ug/ml incubated for 24 hrs by MTS assay. In kind it is functional. The settings on record: dose 50 µg/ml. The essentials:
as §2

We go through two substances from ChEMBL document CHEMBL5316289, “Structure-Based Rational Design of Small α-Helical Peptides with Broad-Spectrum Activity against Multidrug-Resistant Pathogens” (J Med Chem, 2023).

Calls of active or inactive are those of the source. No cut-off for these calls is given here.

Turning to H-KWLKKWLKWWKK-NH2, the “fold change (FC)” value in the test on Escherichia coli [1], in the test with Escherichia coli [2], in the test with Escherichia coli [6], in the test on Staphylococcus aureus [7], with Staphylococcus aureus [13] and with Staphylococcus aureus [16] was 2 throughout. Moreover, the Activity is greater than 75% in the test with HepaRG; “Dose-Dependent Effect” with Cell membrane [5]; 75% in the test with Cell membrane [8]; greater than 60% with HEK293; greater than 60% in the test on MRC5 [10]; “Dose-Dependent Effect” with Cell membrane [12]. For the same substance, the Activity entry was “Dose-Dependent Effect” in the test with Cell membrane [14], 30% in the test on Cell membrane [15], “Dose-Dependent Effect” in the test on Cell membrane [17] and greater than 75% in the test on MRC5 [18]. The outcome with Cell membrane [3] was Active. For the same substance, the “inhibition (INH)” value worked out at 75% in the test on Staphylococcus aureus [4] and 100% in the test on Staphylococcus aureus [11]. Also, the inhibition entry in the test with Staphylococcus aureus [9] was “Tde”.
For H-RWLRRWLRWWRR-NH2, the “fold change (FC)” value in the test on Escherichia coli [1], in the test on Escherichia coli [2], in the test with Escherichia coli [6], in the test on Staphylococcus aureus [7], in the test with Staphylococcus aureus [13] and with Staphylococcus aureus [16] was 2 throughout. Further, the Activity was less than 60% with HepaRG; “Dose-Dependent Effect” with Cell membrane [5]; 75% in the test on Cell membrane [8]; less than 30% in the test on HEK293; less than 30% with MRC5 [10]; “Dose-Dependent Effect” with Cell membrane [12]. In addition, the Activity result with Cell membrane [14] was “Dose-Dependent Effect”; in the test on Cell membrane [15], 30%; in the test on Cell membrane [17], “Dose-Dependent Effect”; in the test with MRC5 [18], less than 60%. For the same substance, in the test with Cell membrane [3], the outcome was Active. Moreover, the figures for the “inhibition (INH)” value in the test on Staphylococcus aureus [4] and in the test with Staphylococcus aureus [11] were 75% and 100%, respectively. In the test with Staphylococcus aureus [9], the inhibition result is “Tde”.
